# Results reported in ChEMBL document CHEMBL1125164, “Spiro hydantoin aldose reductase inhibitors derived from 8-aza-4-chromanones” (J Med Chem, 1990).
# How the values were obtained:
# [1] = test system: Rattus norvegicus; test: Tested in vivo for ability to inhibit sorbitol formation in the lens of a streptozotocinized rat model after oral administration at the dose of 1.0 mg/Kg; format: functional; settings: Lens of camera-type eye
# How it was run: (§1)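 Rats made diabetic with streptozotocin 85 mg/kg iv at 0 h. Compound given by oral gavage at 4, 7 and 24 h. Lens sorbitol measured at 27 h. Reported as mean ± SEM percent inhibition of sorbitol accumulation versus untreated diabetic controls. Student's t test on absolute sorbitol levels.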
# [2] = test system: Rattus norvegicus; test: Tested in vivo for ability to inhibit sorbitol formation in the nerve of a streptozotocinized rat model after oral administration at the dose of 1.0 mg/Kg; format: functional
# How it was run: (§2)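 Rats made diabetic with streptozotocin 85 mg/kg iv at 0 h. Compound given by oral gavage at 4, 7 and 24 h. Sciatic nerve sorbitol measured at 27 h. Reported as mean ± SEM percent inhibition of sorbitol accumulation versus untreated diabetic controls. Student's t test on absolute sorbitol levels.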
# [3] = molecular target: Aldo-keto reductase family 1 member B1 (Homo sapiens, UniProt P15121); test: In vitro inhibitory activity against Aldose reductase isolated from human placenta
# How it was run: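 Human placental aldose reductase, partially purified (homogenized in 0.1 M K phosphate pH 7.0 with 5 mM 2-mercaptoethanol). Assay: 50 mM K phosphate pH 7.1, 0.4 M ammonium sulfate, 0.067 mM NADPH, 1.0 mM dl-glyceraldehyde, 25 °C. NADPH oxidation followed at 340 nm over 10 min.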
# [4] = test system: Rattus norvegicus; test: Tested in vivo for ability to inhibit sorbitol formation in the nerve of a streptozotocinized rat model after oral administration at the dose of 0.25 mg/Kg; format: functional; how it was run: as §2
# [5] = test system: Rattus norvegicus; test: Tested in vivo for ability to inhibit sorbitol formation in the lens of a streptozotocinized rat model after oral administration at the dose of 0.25 mg/Kg; format: functional; settings: Lens of camera-type eye; how it was run: as §1
# [6] = test system: Rattus norvegicus; test: Tested in vivo for ability to inhibit sorbitol formation in the nerve of a streptozotocinizad rat model after oral administration at the dose of 1.0 mg/Kg; format: functional; how it was run: as §2
# [7] = test system: Rattus norvegicus; test: Tested in vivo for ability to inhibit sorbitol formation in the lens of a streptozotocinizad rat model after oral administration at the dose of 1.0 mg/Kg; format: functional; settings: Lens of camera-type eye; how it was run: as §1
# [8] = test system: Rattus norvegicus; test: Tested in vivo for ability to inhibit sorbitol formation in the lens of a streptozotocinized rat model after oral administration at the dose of 5.0 mg/Kg; format: functional; settings: Lens of camera-type eye; how it was run: as §1
# [9] = test system: Rattus norvegicus; test: Tested in vivo for ability to inhibit sorbitol formation in the nerve of a streptozotocinized rat model after oral administration at the dose of 5.0 mg/Kg; format: functional; how it was run: as §2
# [10] = test system: Rattus norvegicus; test: Tested in vivo for ability to inhibit sorbitol formation in the lens of a streptozotocinized rat model after oral administration at the dose of 1.0 mg/kg; format: functional; settings: Lens of camera-type eye; how it was run: as §1
# [11] = test system: Rattus norvegicus; test: Tested in vivo for ability to inhibit sorbitol formation in the lens of a streptozotocinized rat model after oral administration at the dose of 0.5 mg/Kg; format: functional; settings: Lens of camera-type eye; how it was run: as §1
# [12] = test system: Rattus norvegicus; test: Tested in vivo for ability to inhibit sorbitol formation in the nerve of a streptozotocinized rat model after oral administration at the dose of 0.5 mg/Kg; format: functional; how it was run: as §2
# [13] = test system: Rattus norvegicus; test: Tested in vivo for ability to inhibit sorbitol formation in the nerve of a streptozotocinized rat model after oral administration at the dose of 0.1 mg/Kg; format: functional; how it was run: as §2
# [14] = test system: Rattus norvegicus; test: Tested in vivo for ability to inhibit sorbitol formation in the lens of a streptozotocinized rat model after oral administration at the dose of 0.1 mg/Kg; format: functional; settings: Lens of camera-type eye; how it was run: as §1
# [15] = test system: Rattus norvegicus; test: Tested in vivo for ability to inhibit sorbitol formation in the lens of a streptozotocinized rat model after oral administration at the dose of 0.15 mg/Kg; format: functional; settings: Lens of camera-type eye; how it was run: as §1
# [16] = test system: Rattus norvegicus; test: Tested in vivo for ability to inhibit sorbitol formation in the lens of a streptozotocinized rat model after oral administration at the dose of 1.5 mg/Kg; format: functional; settings: Lens of camera-type eye; how it was run: as §1
# [17] = test system: Rattus norvegicus; test: Tested in vivo for ability to inhibit sorbitol formation in the lens of a streptozotocinized rat model after oral administration at the dose of 0.75 mg/Kg; format: functional; settings: Lens of camera-type eye; how it was run: as §1
# [18] = test system: Rattus norvegicus; test: Tested in vivo for ability to inhibit sorbitol formation in the nerve of a streptozotocinized rat model after oral administration at the dose of 0.75 mg/kg; format: functional; how it was run: as §2
# [19] = test system: Rattus norvegicus; test: Tested in vivo for ability to inhibit sorbitol formation in the nerve of a streptozotocinized rat model after oral administration at the dose of 0.15 mg/Kg; format: functional; how it was run: as §2
# [20] = test system: Rattus norvegicus; test: Tested in vivo for ability to inhibit sorbitol formation in the nerve of a streptozotocinized rat model after oral administration at the dose of 1.5 mg/Kg; format: functional; how it was run: as §2
IC50 [3] [nM],SMILES,inhibition in vivo at 1 mg/kg [1] [%],inhibition in vivo at 1 mg/kg [2] [%],other results
3090,C[C@H]1C[C@@]2(NC(=O)NC2=O)c2cc(Cl)cnc2O1,-10.6,-9.5,
950,C[C@@H]1C[C@]2(NC(=O)NC2=O)c2cc(Cl)c[n+]([O-])c2O1,,,
6450,O=C1NC(=O)[C@@]2(CCOc3ncc(Cl)cc32)N1 (racemic),46.1,37,
1130,C[C@@H]1C[C@]2(NC(=O)NC2=O)c2cc(F)cnc2O1 (racemic),,,
7220,C[C@@H]1C[C@]2(NC(=O)NC2=O)c2cccnc2O1 (racemic),33.9,18.2,
890,C[C@H]1C[C@]2(NC(=O)NC2=O)c2cc(Cl)cnc2O1 (racemic),,,inhibition in vivo at 0.25 mg/kg [4]: 12.8%; inhibition in vivo at 0.25 mg/kg [5]: 31.8%
500,C[C@@H]1C[C@]2(NC(=O)NC2=O)c2cc(Br)cnc2O1 (racemic),67.4,72.7,
130,C[C@@H]1C[C@]2(NC(=O)NC2=O)c2cc(Cl)c[n+]([O-])c2O1 (racemic),,,inhibition in vivo at 1 mg/kg [6]: 37.6%; inhibition in vivo at 1 mg/kg [7]: 19.9%
25,C[C@@H]1C[C@]2(NC(=O)NC2=O)c2cc(Cl)cnc2O1 (racemic; 14),,,inhibition in vivo at 5 mg/kg [8]: 89%; inhibition in vivo at 5 mg/kg [9]: 98%; inhibition in vivo at 0.25 mg/kg [4]: 38%; inhibition in vivo at 0.25 mg/kg [5]: 13%
7.5,C[C@@H]1C[C@]2(NC(=O)NC2=O)c2cc(Cl)cnc2O1 (racemic; 16),,87.5,inhibition in vivo at 1 mg/kg [10]: 88.2%; inhibition in vivo at 0.5 mg/kg [11]: 55.5%; inhibition in vivo at 0.5 mg/kg [12]: 55.8%; inhibition in vivo at 0.1 mg/kg [13]: 8.7%; inhibition in vivo at 0.1 mg/kg [14]: 13.8%
,O=C1NC(=O)[C@@]2(CCOc3ccc(F)cc32)N1 [SORBINIL],,,inhibition in vivo at 0.15 mg/kg [15]: 12.3%; inhibition in vivo at 1.5 mg/kg [16]: 73.4%; inhibition in vivo at 0.75 mg/kg [17]: 44.2%; inhibition in vivo at 0.75 mg/kg [18]: 72.7%; inhibition in vivo at 0.15 mg/kg [19]: 29%; inhibition in vivo at 1.5 mg/kg [20]: 90.9%
